Experimental data taken from ChEMBL document CHEMBL4020726, “Discovery of 2-((4,6-dimethylpyrimidin-2-yl)thio)-N-phenylacetamide derivatives as new potent and selective human sirtuin 2 inhibitors” (Eur J Med Chem, 2017).
Activity calls are given as the source filed them. The rule behind the calls is not given here.

How the values were obtained:
[1] = molecular target: T1, NAD-dependent protein deacetylase sirtuin-2 (Homo sapiens) (UniProt Q8IXJ6); assay: Inhibition of human SIRT2 at 5 uM
T1 sequence (whole entry): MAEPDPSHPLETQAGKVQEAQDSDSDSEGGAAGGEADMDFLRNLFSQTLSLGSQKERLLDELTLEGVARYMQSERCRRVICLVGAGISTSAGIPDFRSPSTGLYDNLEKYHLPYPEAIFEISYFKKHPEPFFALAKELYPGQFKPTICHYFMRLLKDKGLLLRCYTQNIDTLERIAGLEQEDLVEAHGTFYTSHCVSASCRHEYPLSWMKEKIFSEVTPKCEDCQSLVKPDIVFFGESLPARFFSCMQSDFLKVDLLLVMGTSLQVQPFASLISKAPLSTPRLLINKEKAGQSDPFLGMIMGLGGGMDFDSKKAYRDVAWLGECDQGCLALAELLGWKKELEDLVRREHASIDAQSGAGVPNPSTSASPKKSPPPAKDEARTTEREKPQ

[2] = molecular target: T1, NAD-dependent protein deacetylase sirtuin-2 (Homo sapiens); assay: Inhibition of human SIRT2 at 50 uM
MCF7 [3] = assay: Growth inhibition of human MCF7 cells at 50 uM after 120 hrs by MTT assay; format: functional
Method in brief: (§1)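 MCF-7 cells were kept in high-glucose DMEM with 10% FBS and penicillin/streptomycin, split at 80–90% confluency and used within 10 passages. They were seeded at 3000 cells/well, grown 24 h, then exposed for 120 h at 37°C, 5% CO2 (final DMSO 1% v/v). MTT formazan was dissolved in acidified 20% SDS and read at 570 nm. Triplicates; experiments repeated at least twice.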

[4] = Growth inhibition of human HL7702 cells at 100 uM after 120 hrs by MTT assay; format: cell-based; details: HL7702 (L02) cells, read-out: GI
[5] = molecular target: T2, NAD-dependent protein deacetylase sirtuin-3, mitochondrial (Homo sapiens, UniProt Q9NTG7); assay: Inhibition of SIRT3 (unknown origin)
T2 sequence (Q9NTG7 whole entry): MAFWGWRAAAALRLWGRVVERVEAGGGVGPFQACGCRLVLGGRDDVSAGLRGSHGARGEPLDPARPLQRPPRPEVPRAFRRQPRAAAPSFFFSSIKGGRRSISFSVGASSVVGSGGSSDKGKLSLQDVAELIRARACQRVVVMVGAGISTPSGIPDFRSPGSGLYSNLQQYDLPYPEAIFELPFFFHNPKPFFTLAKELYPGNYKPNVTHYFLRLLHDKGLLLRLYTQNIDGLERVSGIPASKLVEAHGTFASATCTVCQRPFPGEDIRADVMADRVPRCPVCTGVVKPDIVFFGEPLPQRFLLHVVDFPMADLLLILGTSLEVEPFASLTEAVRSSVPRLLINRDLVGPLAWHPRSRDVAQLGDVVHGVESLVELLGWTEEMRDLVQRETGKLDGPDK

[6] = molecular target: T3, NAD-dependent protein deacetylase sirtuin-1 (Homo sapiens, UniProt Q96EB6); assay: Inhibition of SIRT1 (unknown origin)
T3 sequence (Q96EB6 whole entry): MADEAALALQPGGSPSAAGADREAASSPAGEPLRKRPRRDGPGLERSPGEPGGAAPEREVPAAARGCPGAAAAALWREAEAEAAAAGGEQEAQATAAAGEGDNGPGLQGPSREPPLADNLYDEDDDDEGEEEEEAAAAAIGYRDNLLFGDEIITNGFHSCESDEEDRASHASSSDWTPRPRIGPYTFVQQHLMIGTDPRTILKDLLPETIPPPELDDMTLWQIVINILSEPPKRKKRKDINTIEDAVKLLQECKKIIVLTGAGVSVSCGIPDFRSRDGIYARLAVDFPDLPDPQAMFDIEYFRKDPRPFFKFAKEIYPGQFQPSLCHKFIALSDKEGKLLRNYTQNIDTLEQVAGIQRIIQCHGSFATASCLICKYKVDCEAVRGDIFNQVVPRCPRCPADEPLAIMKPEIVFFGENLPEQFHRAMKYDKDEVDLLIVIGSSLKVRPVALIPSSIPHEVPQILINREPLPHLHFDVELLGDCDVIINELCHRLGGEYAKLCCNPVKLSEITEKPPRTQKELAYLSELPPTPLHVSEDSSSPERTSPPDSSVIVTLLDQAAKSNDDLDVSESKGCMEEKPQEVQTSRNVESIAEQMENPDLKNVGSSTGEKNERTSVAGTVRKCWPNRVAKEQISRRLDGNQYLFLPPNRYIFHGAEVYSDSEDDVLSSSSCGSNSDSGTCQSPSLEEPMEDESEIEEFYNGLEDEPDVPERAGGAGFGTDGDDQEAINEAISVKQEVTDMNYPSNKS

MCF7 [7] = assay: Growth inhibition of human MCF7 cells after 120 hrs by MTT assay; format: functional, cell-based; method in brief: as §1

Row | SMILES | inhibition [1] [%] | inhibition [2] [%] | other results
1 | Cc1cc(C)nc(SCC(=O)Nc2cccc(Oc3ccccc3)c2)n1 | 49 | 92 | 
2 | Cc1cc(C)nc(SCC(=O)Nc2ccc(C(O)c3ccccc3)cc2)n1 (centres undefined) | 26 | 75 | 
3 | Cc1cc(C)nc(SCC(=O)Nc2cccc(OCc3ccccc3)c2)n1 | 59 | 92 | 
4 | Cc1cc(C)nc([S+]([O-])CC(=O)Nc2ccc(Oc3ccccc3)cc2)n1 (centres undefined) | 34 | 79 | 
5 | Cc1cc(C)nc(SCC(=O)Nc2cccc(COc3ccc(NS(=O)(=O)C4CC4)cc3)c2)n1 | 67 | 95 | 
6 | Cc1cc(C)nc(SCC(=O)Nc2cccc(COc3ccc4[nH]ncc4c3)c2)n1 | 57 | 91 | 
7 | Cc1cc(C)nc(SCC(=O)Nc2cccc(C(=O)c3ccccc3)c2)n1 | 40 | 89 | 
8 | Cc1cc(C)nc(SCC(=O)Nc2cccc(Nc3ccccc3)c2)n1 | 61 | 95 | 
9 | Cc1cc(C)nc(SCC(=O)Nc2cccc(Cc3ccccc3)c2)n1 | 73 | 96 | 
10 | Cc1cc(C)nc(SCC(=O)Nc2cccc(COc3cccc4cccnc34)c2)n1 | 41 | 73 | 
11 | Cc1ccc(C(=O)Nc2ccc(S(=O)(=O)O)c3cc(S(=O)(=O)O)cc(S(=O)(=O)O)c23)cc1NC(=O)c1cccc(NC(=O)Nc2cccc(C(=O)Nc3cc(C(=O)Nc4ccc(S(=O)(=O)O)c5cc(S(=O)(=O)O)cc(S(=O)(=O)O)c45)ccc3C)c2)c1 | 31 | 73 | 
12 | Cc1cc(C)nc(S(=O)(=O)CC(=O)Nc2ccc(Oc3ccccc3)cc2)n1 | -2 | 21 | 
13 | Cc1cc(C)nc(SCC(=O)Nc2cccc(C(O)c3ccccc3)c2)n1 (centres undefined) | 18 | 78 | 
14 | Cc1cc(C)nc(SCC(=O)Nc2ccc(C(=O)c3ccccc3)cc2)n1 | 22 | 74 | 
15 | O=C(Nc1ccccc1-c1cn2c(CN3CCNCC3)csc2n1)c1cnc2ccccc2n1 |  |  | IC50 [5]: 0.85 µM
16 | Cc1cc(C)nc(SCC(=O)Nc2cccc(COc3ccc4ccccc4c3)c2)n1 | 59 | 84 | 
17 | Cc1cc(C)nc(SCC(=O)Nc2ccc(Oc3ccccc3)cc2)n1 | 42 | 78 | 
18 | Cc1cc(C)nc(SCC(=O)Nc2cccc(COc3ccccc3)c2)n1 | 71 | 96 | 
19 | Cc1cc(C)nc(SCC(=O)Nc2cccc(COc3cccc4ccccc34)c2)n1 | 42 | 79 | 
20 | CC(=O)Nc1cccc(OCc2cccc(NC(=O)CSc3nc(C)cc(C)n3)c2)c1 | 68 | 99 | 
21 | Cc1cc(C)nc(SCC(=O)Nc2cccc(COc3ccc(NC(=O)c4cccs4)cc3)c2)n1 |  |  | IC50 [6]: > 300 µM; IC50 [5]: > 300 µM; inhibition of growth at 50 µM (MCF7 [3]; MCF7, 120 h, read-out: GI): > 50%; growth inhibition (GI) (MCF7 [7]): Dose-dependent effect; inhibition at 120 h, 100 µM [4]: 3%
22 | Cc1cc(C)nc(SCC(=O)Nc2cccc(COc3ccc(NS(=O)(=O)c4ccccc4)cc3)c2)n1 | 73 | 87 | 

The next lines start with results.

Row | inhibition [1] [%] | inhibition [2] [%] | SMILES | other results
23 | 20 | 72 | Cc1cc(C)nc(SCC(=O)Nc2ccc(CNc3ccccc3)cc2)n1 | 
24 | 17 | 58 | Cc1cc(C)nc(SCC(=O)Nc2ccc(NCc3ccco3)cc2)n1 | 
25 | 1 | 24 | Cc1cc(C)nc(SCC(=O)Nc2ccc(COc3ccccc3)cc2)n1 | growth inhibition (GI) (MCF7 [3]): inactive; inhibition at 120 h, 100 µM [4]: 6%
26 | 15 | 70 | Cc1cc(C)nc(SCC(=O)Nc2ccc(NCc3cccs3)cc2)n1 | 
27 | 70 | 74 | Cc1cc(C)nc(SCC(=O)Nc2ccc(Cc3ccccc3)cc2)n1 | 
28 | 40 | 62 | Cc1cc(C)nc(SCC(=O)Nc2ccc(OCc3ccccc3)cc2)n1 | 
29 | 60 | 93 | Cc1cc(C)nc(SCC(=O)Nc2cccc(NCc3cccs3)c2)n1 | 
30 | 10 | 43 | Cc1cc(C)nc(SCC(=O)Nc2ccc(NCc3ccncc3)cc2)n1 | 
31 | 19 | 72 | Cc1cc(C)nc(SCC(=O)Nc2ccc(Nc3ccccc3)cc2)n1 | 
32 | 49 | 90 | Cc1cc(C)nc(SCC(=O)Nc2cccc(CNc3ccccc3)c2)n1 | 
33 | 62 | 92 | CC(=O)Nc1ccc(OCc2cccc(NC(=O)CSc3nc(C)cc(C)n3)c2)cc1 | 
34 | 64 | 95 | Cc1cc(C)nc(SCC(=O)Nc2cccc(NCc3ccccc3)c2)n1 | 
35 | 9 | 55 | Cc1cc(C)nc(SCC(=O)Nc2ccc(NCc3ccccc3)cc2)n1 | 
